Measurements from ChEMBL document CHEMBL1137569, “Pharmacomodulations around the 4-oxo-1,4-dihydroquinoline-3-carboxamides, a class of potent CB2-selective cannabinoid receptor ligands: consequences in receptor affinity and functionality” (J Med Chem, 2007).

Key:
Cannabinoid receptor 2 [1] = target: T1, Cannabinoid receptor 2 (Homo sapiens, UniProt P34972); experiment: Inhibition of human CB2 receptor expressed in CHO cells; format: cell-based
Cannabinoid receptor 2 [2] = target: T1, Cannabinoid receptor 2; experiment: Displacement of [3H]CP-55940 from human CB2 receptor expressed in CHO cells; format: cell-based; parameters: concentration or dose not given beside the values
Procedure, shortened: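 Competitive radioligand binding on membranes from CHO cells expressing hCB2, with [3H]-CP-55,940 as tracer. Compounds were first screened at 10 µM. Ki at CB2 was then determined for those displacing more than 60% of specific binding.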

Cannabinoid receptor 2 [3] = target: T1, Cannabinoid receptor 2; experiment: Activity at human CB2 receptor expressed in CHO cells assessed as stimulated [35S]GTP-gamma-S binding relative to control; format: functional, cell-based; parameters: concentration or dose not given beside the values

T1 sequence (P34972 whole entry): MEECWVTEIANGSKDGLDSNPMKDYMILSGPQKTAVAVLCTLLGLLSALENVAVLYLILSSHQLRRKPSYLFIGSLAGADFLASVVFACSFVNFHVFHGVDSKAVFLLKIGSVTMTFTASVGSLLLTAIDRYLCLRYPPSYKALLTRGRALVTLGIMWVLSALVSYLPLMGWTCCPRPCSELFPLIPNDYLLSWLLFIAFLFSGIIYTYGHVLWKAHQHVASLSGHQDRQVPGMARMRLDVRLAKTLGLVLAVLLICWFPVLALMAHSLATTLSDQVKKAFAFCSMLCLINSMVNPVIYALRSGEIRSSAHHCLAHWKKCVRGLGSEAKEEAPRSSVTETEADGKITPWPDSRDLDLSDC

SMILES | Ki (Cannabinoid receptor 2 [1]) [nM] | Activity (Cannabinoid receptor 2 [2]) [%] | Activity (Cannabinoid receptor 2 [3]) [%]
CCCCCn1cc(C(=O)NC(C)C23CC4CC(CC(C4)C2)C3)c(=O)c2ccc(Cl)cc21 (single isomer, unassigned; (+)) [listing 1 of 2 here] | 265 |  | 
CCCCCn1cc(C(=O)NC(C)C23CC4CC(CC(C4)C2)C3)c(=O)c2ccccc21 (racemic) [listing 1 of 2 here] | 28.5 |  | 
CCCCCn1cc(C(=O)NC(C)C23CC4CC(CC(C4)C2)C3)c(=O)c2cc(Cl)ccc21 (single isomer, unassigned; (-)) [listing 1 of 2 here] |  | 87.7 | 86.1
CCCCCn1cc(C(=O)NC23CC4CC(C)(CC(C)(C4)C2)C3)c(=O)c2cccc(Cl)c21 | 27.4 | 98.7 | 187
CCCCCn1cc(C(=O)NC2CCCc3ccccc32)c(=O)c2cc(Cl)ccc21 (racemic) [listing 1 of 2 here] |  | 98.2 | 98.5
CCCCCn1cc(C(=O)NC23CC4CC(C)(CC(C)(C4)C2)C3)c(=O)c2cnccc21 | 30.9 | 95 | 136
O=C(c1cn(CCN2CCOCC2)c2ccccc2c1=O)c1cccc2ccccc12 |  | 46.1 | 
CC12CC3CC(C)(C1)CC(NC(=O)c1cn(CCCc4ccccc4)c4ccccc4c1=O)(C3)C2 | 160 | 101 | 98.8
CCCCCn1cc(C(=O)NC23CC4CC(C)(CC(C)(C4)C2)C3)c(=S)c2ccccc21 | 18.2 | 95.7 | 65.6
CCCCCn1cc(C(=O)NC(C)C23CC4CC(CC(C4)C2)C3)c(=O)c2ccc(Cl)cc21 (single isomer, unassigned; (+)) [listing 2 of 2 here] |  | 92.9 | 42.7
CC12CC3CC(C)(C1)CC(NC(=O)c1cn(Cc4ccc(Cl)cc4)c4ccccc4c1=O)(C3)C2 |  | 48.1 | 
CCCCCn1cc(C(=O)NC(C)C23CC4CC(CC(C4)C2)C3)c(=O)c2ccc(Cl)cc21 (single isomer, unassigned; (-)) [listing 1 of 2 here] |  | 102 | 53.5
CC12CC3CC(C)(C1)CC(NC(=O)c1cn(Cc4ccc(Br)cc4)c4ccccc4c1=O)(C3)C2 |  | 30.5 | 
O=C(NC12CC3CC(CC(C3)C1)C2)c1cn(CCN2CCOCC2)c2ccccc2c1=O | 152 | 101 | 
CCCC(C)(C)c1ccc2c(c1)OC(C)(C)[C@@H]1CC=C(C)C[C@@H]21 |  |  | 201
CC12CC3CC(C)(C1)CC(NC(=O)c1cn(CCc4ccccc4)c4ccccc4c1=O)(C3)C2 | 333 | 95.8 | 141
O=C(c1c[nH]c2ccccc2c1=O)c1cccc2ccccc12 |  | 31 | 
CCCCCn1cc(C(=O)NC(C)C23CC4CC(CC(C4)C2)C3)c(=O)c2ccccc21 (racemic) [listing 2 of 2 here] |  | 99.1 | 156
CCCCCn1cc(C(=O)NC2CCCc3ccccc32)c(=O)c2ccccc21 (single isomer, unassigned; (+)) [listing 1 of 2 here] |  |  | 183
CCCCCn1cc(C(=O)NC2CCCc3ccccc32)c(=O)c2cc(Cl)ccc21 (racemic) [listing 2 of 2 here] | 506 |  | 
CCCCCCn1cc(C(=O)c2cccc3ccccc23)c(=O)c2ccccc21 | 582 | 89.5 | 
CCCCCn1cc(C(=O)c2ccc3ccccc3c2)c(=O)c2ccccc21 | 1290 | 74.3 | 
CCCCCn1cc(C(=O)NC23CC4CC(C)(CC(C)(C4)C2)C3)c(=O)c2ncccc21 | 259 | 93.4 | 170
CCCCCn1cc(C(=O)NC(C)C23CC4CC(CC(C4)C2)C3)c(=O)c2cc(Cl)ccc21 (single isomer, unassigned; (-)) [listing 2 of 2 here] | 235 |  | 

SMILES | Ki (Cannabinoid receptor 2 [1]) [nM] | Activity (Cannabinoid receptor 2 [2]) [%] | Activity (Cannabinoid receptor 2 [3]) [%]
CCCCCn1c(C)c(C(=O)NC23CC4CC(C)(CC(C)(C4)C2)C3)c(=O)c2ccccc21 | 200 | 96.7 | 128
CCCCCn1cc(C(=O)NC(C)C23CC4CC(CC(C4)C2)C3)c(=O)c2ccccc21 (single isomer, unassigned; (+)) [listing 1 of 2 here] | 202 |  | 
CCCCn1cc(C(=O)c2cccc3ccccc23)c(=O)c2ccccc21 | 1550 | 77.7 | 
CCCCCn1cc(C(=O)NCC23CC4CC(CC(C4)C2)C3)c(=O)c2ccccc21 | 50.6 | 87.2 | 155
CCCCCn1c(-c2ccccc2)c(C(=O)NC23CC4CC(C)(CC(C)(C4)C2)C3)c(=O)c2ccccc21 | 119 | 97.2 | 27.1
O=C(c1cn(Cc2ccc(Br)cc2)c2ccccc2c1=O)c1cccc2ccccc12 | 966 | 93.7 | 
CCCCCn1cc(C(=O)NC23CC4CC(C)(CC(C)(C4)C2)C3)c(=O)c2cc(Cl)ccc21 | 54.6 | 86.7 | 49.6
O=C(c1cn(CCc2ccccc2)c2ccccc2c1=O)c1cccc2ccccc12 |  | 56.8 | 
CCCCCn1cc(CNC23CC4CC(CC(C4)C2)C3)c(=O)c2ccccc21 | 1670 | 81.3 | 
CCCCCn1cc(C(=O)NC(C)C23CC4CC(CC(C4)C2)C3)c(=O)c2cc(Cl)ccc21 (single isomer, unassigned; (+)) [listing 1 of 2 here] |  | 97.2 | 76.7
CCCCCn1cc(C(=O)NC23CC4CC(C)(CC(C)(C4)C2)C3)c(=O)c2ccc(Cl)cc21 | 5.3 | 106 | 51.6
CCCCCn1cc(CNCCc2ccccc2)c(=O)c2ccccc21 | > 4000 | 25.9 | 
CCCCCn1cc(C(=O)NC2CCCc3ccccc32)c(=O)c2cc(Cl)ccc21 (single isomer, unassigned; (+)) [listing 1 of 2 here] | 121 |  | 
CCCCCn1c(C)c(C(=O)NCCc2ccccc2)c(=O)c2ccccc21 |  | 57.3 | 
O=C(c1cn(Cc2ccccc2)c2ccccc2c1=O)c1cccc2ccccc12 | 656 | 100 | 
O=C(c1cn(CCCc2ccccc2)c2ccccc2c1=O)c1cccc2ccccc12 | > 2000 | 80.4 | 
CCCCCn1c(C)c(C(=O)NC(C)c2ccccc2)c(=O)c2ccccc21 (single isomer, unassigned; (-)) | 663 | 91.7 | 186
CCCCCn1cc(C(=O)c2c3ccccc3cc3ccccc23)c(=O)c2ccccc21 | 1500 | 76.5 | 
CCCCCCC(C)(C)c1ccc(C2CC(O)CC[C@H]2CCCO)c(O)c1 (single isomer, unassigned) |  |  | 230
CCCCCn1cc(NC(=O)CCc2ccccc2)c(=O)c2ccccc21 | 1130 | 83.4 | 183
CCCCCn1cc(C(=O)c2ccc3c(c2)COC3)c(=O)c2ccccc21 | > 2000 | 70.2 | 
CCCCCn1cc(C(=O)c2ccc(OC)cc2)c(=O)c2ccccc21 |  | 46.9 | 
CC(NC(=O)c1cn(CCN2CCOCC2)c2ccccc2c1=O)c1ccccc1 (single isomer, unassigned; (-)) | < 2000 | 66.5 | 
CC12CC3CC(C)(C1)CC(NC(=O)c1cn(CCC4CCCCC4)c4ccccc4c1=O)(C3)C2 |  | 38.8 | 157

SMILES | Ki (Cannabinoid receptor 2 [1]) [nM] | Activity (Cannabinoid receptor 2 [2]) [%] | Activity (Cannabinoid receptor 2 [3]) [%]
CCCCCn1cc(C(=O)NC2CCCc3ccccc32)c(=O)c2ccccc21 (single isomer, unassigned; (-)) [listing 1 of 2 here] | 1010 |  | 
CCCCCn1cc(C(=O)c2ccc3cc(OC)ccc3c2)c(=O)c2ccccc21 |  | 44.1 | 
CCCCCn1cc(C(=O)c2ccccc2)c(=O)c2ccccc21 | 446 | 94.5 | 
O=C(c1cn(CCC2CCCCC2)c2ccccc2c1=O)c1cccc2ccccc12 | 1670 | 78.5 | 
O=C(NCCc1ccccc1)c1cn(CCN2CCOCC2)c2ccccc2c1=O |  | 46.7 | 
CCCCCn1cc(C(=O)NC(C)C23CC4CC(CC(C4)C2)C3)c(=O)c2ccccc21 (single isomer, unassigned; (+)) [listing 2 of 2 here] |  | 64.3 | 172
O=C(c1cn(Cc2ccc(Cl)cc2)c2ccccc2c1=O)c1cccc2ccccc12 | 1120 | 96.5 | 
CCCCCn1c(C)c(C(=O)NC(C)c2cccc3ccccc23)c(=O)c2ccccc21 (single isomer, unassigned; (-)) | > 3000 | 70.4 | 
CCCCCn1cc(C(=O)NC(C)C23CC4CC(CC(C4)C2)C3)c(=O)c2ccccc21 (stereo in doubt; 24) [listing 1 of 2 here] | 14 |  | 
CCCCCn1cc(C(=O)NC(C)C23CC4CC(CC(C4)C2)C3)c(=O)c2ccc(Cl)cc21 (racemic) [listing 1 of 2 here] |  | 102 | 56.3
CCCCCn1cc(CNCC2CCCc3ccccc32)c(=O)c2ccccc21 (racemic) | > 4000 | 63.9 | 
CCCCCn1cc(C(=O)NC(C)C23CC4CC(CC(C4)C2)C3)c(=O)c2cc(Cl)ccc21 (racemic) [listing 1 of 2 here] |  | 81.8 | 97.3
CCCCCn1cc(C(=O)NC(C)C23CC4CC(CC(C4)C2)C3)c(=O)c2cc(Cl)ccc21 (single isomer, unassigned; (+)) [listing 2 of 2 here] | 144 |  | 
CCCCCn1cc(C(=O)NC2CCCc3ccccc32)c(=O)c2ccccc21 (single isomer, unassigned; (+)) [listing 2 of 2 here] | 41.7 |  | 
CCCCCn1cc(C(=O)NC(C)C23CC4CC(CC(C4)C2)C3)c(=O)c2ccccc21 (stereo in doubt; 24) [listing 2 of 2 here] |  | 101 | 175
CCCCCCn1cc(C(=O)c2ccc(OC)cc2)c(=O)c2ccccc21 | > 2000 | 68.8 | 
CCCCCn1c(C)c(C(=O)NC(C)c2ccc3ccccc3c2)c(=O)c2ccccc21 (single isomer, unassigned; (-)) | > 2000 | 62.6 | 
CCCCCn1cc(C(=O)NC(C)C23CC4CC(CC(C4)C2)C3)c(=O)c2ccc(Cl)cc21 (racemic) [listing 2 of 2 here] | 41.1 |  | 
CCCCn1cc(C(=O)c2ccc(OC)cc2)c(=O)c2ccccc21 |  | < 10 | 
CCCCCn1cc(C(=O)NC2CCCc3ccccc32)c(=O)c2cc(Cl)ccc21 (single isomer, unassigned; (+)) [listing 2 of 2 here] |  | 92.8 | 124
CCCCCn1cc(C(=O)NC2CCCc3ccccc32)c(=O)c2ccccc21 (single isomer, unassigned; (-)) [listing 2 of 2 here] |  | 90.9 | 
CCCCCn1cc(C(=O)NC(C)C23CC4CC(CC(C4)C2)C3)c(=O)c2ccc(Cl)cc21 (single isomer, unassigned; (-)) [listing 2 of 2 here] | 26.1 |  | 
CCCCCn1cc(C(=O)NC(C)C23CC4CC(CC(C4)C2)C3)c(=O)c2cc(Cl)ccc21 (racemic) [listing 2 of 2 here] | 222 |  | 
